{"source": "ChEMBL document CHEMBL5143611", "about": "“Antillatoxin-Stimulated Neurite Outgrowth Involves the Brain-Derived Neurotrophic Factor (BDNF) - Tropomyosin Related Kinase B (TrkB) Signaling Pathway” (J Nat Prod, 2022)", "key": {"[1]": {"tested_on": "Cerebral cortex neuron", "experiment": "Induction of BDNF release in Swiss Webster mouse immature cerebrocortical neuron assessed as increase in BDNF synthesis at 30 nM incubated for 30 mins by western blot analysis", "type": "functional, cell-based", "summary_of_the_method": "(§1)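 DIV-1 cortical neurons in six-well plates exposed to 30 nM for 30 min at 37 °C. Where antagonists were used, 15 min preincubation. Exposure stopped on ice, cells washed in cold PBS and lysed 30 min at 4 °C. Protein measured by Bradford. Equal protein run on 10% SDS-PAGE, blotted to PVDF, probed with specific antibodies, ECL detection.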"}, "[2]": {"experiment": "Induction of glutamate release in Swiss Webster mouse immature cerebrocortical neuron assessed as increase in glutamate release at 30 nM incubated for 2 hrs by HPLC based fluorescence method", "type": "functional, Cerebral cortex neuron", "summary_of_the_method": "(§2)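 Cortical neurons at 5 DIV in 96-well plates. Medium saved and cells washed in Locke's buffer, pH 7.4. Exposure in that buffer for 2 h at 22 °C, then three washes and return to the saved medium for 22 h at 37 °C. Medium then collected, derivatized with o-phthaldialdehyde and analysed by HPLC with fluorescence detection.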"}, "[3]": {"target": "BDNF/NT-3 growth factors receptor (Homo sapiens) (UniProt Q16620)", "sequence (Q16620 32-822 limits assumed)": "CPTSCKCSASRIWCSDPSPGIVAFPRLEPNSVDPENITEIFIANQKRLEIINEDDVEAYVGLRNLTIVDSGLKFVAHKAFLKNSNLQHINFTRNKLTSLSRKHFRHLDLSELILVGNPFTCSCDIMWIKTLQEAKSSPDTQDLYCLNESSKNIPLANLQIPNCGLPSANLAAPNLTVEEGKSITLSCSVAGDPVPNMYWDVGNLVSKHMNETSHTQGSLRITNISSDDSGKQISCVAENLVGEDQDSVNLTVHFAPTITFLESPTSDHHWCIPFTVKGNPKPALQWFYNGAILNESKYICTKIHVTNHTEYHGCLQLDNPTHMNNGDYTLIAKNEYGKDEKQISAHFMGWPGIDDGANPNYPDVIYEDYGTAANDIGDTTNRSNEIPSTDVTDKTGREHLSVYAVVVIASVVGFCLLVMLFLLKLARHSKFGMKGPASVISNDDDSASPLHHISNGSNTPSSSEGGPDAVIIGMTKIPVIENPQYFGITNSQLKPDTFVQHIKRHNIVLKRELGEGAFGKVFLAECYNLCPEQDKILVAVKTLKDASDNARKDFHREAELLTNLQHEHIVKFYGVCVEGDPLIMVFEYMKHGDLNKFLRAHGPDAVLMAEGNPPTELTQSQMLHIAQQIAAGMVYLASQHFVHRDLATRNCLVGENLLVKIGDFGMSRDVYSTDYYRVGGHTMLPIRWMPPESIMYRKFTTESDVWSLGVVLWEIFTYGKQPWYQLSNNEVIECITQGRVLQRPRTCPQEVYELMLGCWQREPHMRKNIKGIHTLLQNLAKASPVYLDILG", "experiment": "Activation of full length isoform of TrkB receptor (unknown origin) expressed in mouse cerebrocortical neuron assessed as increase in neurite length at 30 nM incubated for 24 hrs by DiI dye based microscopic analysis", "type": "cell-based", "settings": "filed as activator", "summary_of_the_method": "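E16 mouse cortical neurons plated at 0.5 × 10^6/well and lipofected 2 h after plating with 0.5 µg gene-of-interest plasmid or empty vector plus 0.25 µg GFP plasmid. 30 nM or vehicle added 3 h after transfection. Neurons imaged at DIV-2.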"}, "[4]": {"target": "RAC-alpha serine/threonine-protein kinase (Mus musculus) (UniProt P31750)", "sequence (P31750 whole entry)": "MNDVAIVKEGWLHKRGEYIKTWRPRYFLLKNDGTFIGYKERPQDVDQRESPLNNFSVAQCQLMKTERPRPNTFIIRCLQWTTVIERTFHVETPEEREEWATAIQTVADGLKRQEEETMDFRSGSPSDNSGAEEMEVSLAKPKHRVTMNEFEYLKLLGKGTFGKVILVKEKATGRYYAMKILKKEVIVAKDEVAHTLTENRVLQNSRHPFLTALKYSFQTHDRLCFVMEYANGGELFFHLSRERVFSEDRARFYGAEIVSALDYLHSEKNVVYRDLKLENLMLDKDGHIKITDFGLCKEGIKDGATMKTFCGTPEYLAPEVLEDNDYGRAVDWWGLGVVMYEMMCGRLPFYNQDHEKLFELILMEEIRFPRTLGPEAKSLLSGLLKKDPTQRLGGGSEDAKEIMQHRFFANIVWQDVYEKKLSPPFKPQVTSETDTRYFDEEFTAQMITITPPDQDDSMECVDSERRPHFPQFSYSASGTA", "experiment": "Activation of Akt signalling pathway in Swiss Webster mouse immature cerebrocortical neuron assessed as increase in AKT phosphorylation of Ser473 by measuring fold change at […] incubated for 24 hrs by western blot analysis", "type": "cell-based", "settings": "filed as activator, dose lower 10.0 µM"}, "[5]": {"experiment": "Induction of aspartate release in Swiss Webster mouse immature cerebrocortical neuron assessed as increase in aspartate concentration at 30 nM incubated for 2 hrs by HPLC based fluorescence method", "type": "functional, Cerebral cortex neuron", "summary_of_the_method": "as §2"}, "[6]": {"tested_on": "Cerebral cortex neuron", "experiment": "Induction of glutamate release in Swiss Webster mouse immature cerebrocortical neuron assessed as increase in glutamate release at 30 to 100 nM incubated for 2 hrs by HPLC based fluorescence method", "type": "functional, cell-based", "settings": "dose 30-100 nM", "summary_of_the_method": "as §2"}, "[7]": {"experiment": "Induction of glutamate release in Swiss Webster mouse immature cerebrocortical neuron assessed as increase in glutamate release at 100 nM incubated for 2 hrs by HPLC based fluorescence method", "type": "functional, Cerebral cortex neuron", "summary_of_the_method": "as §2"}, "[8]": {"experiment": "(§3) Induction of BDNF release in Swiss Webster mouse immature cerebrocortical neuron assessed as increase in BDNF release incubated for 4 days by sandwich ELISA method", "type": "functional, cell-based", "settings": "Cerebral cortex neuron, 96 h", "summary_of_the_method": "(§4)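 In situ sandwich ELISA. Plates coated overnight at 4 °C with anti-BDNF capture antibody, then blocked. Immature cortical neurons plated directly in the wells with BDNF standards and treated from 3 h after plating; 50 mM KCl served as comparator. After 4 days cells were washed off with TBST, and bound BDNF was detected with a polyclonal antibody for 2 h at RT.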"}, "[9]": {"tested_on": "Cerebral cortex neuron", "experiment": "as §3", "type": "functional, cell-based", "settings": "time 4.0 day, DDE = dose-dependent effect", "summary_of_the_method": "as §4"}, "[10]": {"experiment": "Induction of aspartate release in Swiss Webster mouse immature cerebrocortical neuron assessed as increase in aspartate concentration at 100 nM incubated for 2 hrs by HPLC based fluorescence method", "type": "functional, Cerebral cortex neuron", "summary_of_the_method": "as §2"}, "[11]": {"target": "Serine/threonine-protein kinase mTOR (Mus musculus) (UniProt Q9JLN9)", "experiment": "Activation of mTOR signalling pathway in Swiss Webster mouse immature cerebrocortical neuron assessed as increase in mTOR phosphorylation at Ser2448 at […] incubated for 3 hrs by western blot analysis", "type": "cell-based", "settings": "filed as activator"}, "[12]": {"tested_on": "Cerebral cortex neuron", "experiment": "Induction of BDNF release in Swiss Webster mouse immature cerebrocortical neuron assessed as increase in BDNF release at 100 to 3000 nM incubated for 4 days by sandwich ELISA method", "type": "functional, cell-based", "settings": "dose 100-3000 nM, time 4.0 day", "summary_of_the_method": "as §4"}, "[13]": {"target": "BDNF/NT-3 growth factors receptor (Mus musculus) (UniProt P15209)", "sequence (P15209 whole entry)": "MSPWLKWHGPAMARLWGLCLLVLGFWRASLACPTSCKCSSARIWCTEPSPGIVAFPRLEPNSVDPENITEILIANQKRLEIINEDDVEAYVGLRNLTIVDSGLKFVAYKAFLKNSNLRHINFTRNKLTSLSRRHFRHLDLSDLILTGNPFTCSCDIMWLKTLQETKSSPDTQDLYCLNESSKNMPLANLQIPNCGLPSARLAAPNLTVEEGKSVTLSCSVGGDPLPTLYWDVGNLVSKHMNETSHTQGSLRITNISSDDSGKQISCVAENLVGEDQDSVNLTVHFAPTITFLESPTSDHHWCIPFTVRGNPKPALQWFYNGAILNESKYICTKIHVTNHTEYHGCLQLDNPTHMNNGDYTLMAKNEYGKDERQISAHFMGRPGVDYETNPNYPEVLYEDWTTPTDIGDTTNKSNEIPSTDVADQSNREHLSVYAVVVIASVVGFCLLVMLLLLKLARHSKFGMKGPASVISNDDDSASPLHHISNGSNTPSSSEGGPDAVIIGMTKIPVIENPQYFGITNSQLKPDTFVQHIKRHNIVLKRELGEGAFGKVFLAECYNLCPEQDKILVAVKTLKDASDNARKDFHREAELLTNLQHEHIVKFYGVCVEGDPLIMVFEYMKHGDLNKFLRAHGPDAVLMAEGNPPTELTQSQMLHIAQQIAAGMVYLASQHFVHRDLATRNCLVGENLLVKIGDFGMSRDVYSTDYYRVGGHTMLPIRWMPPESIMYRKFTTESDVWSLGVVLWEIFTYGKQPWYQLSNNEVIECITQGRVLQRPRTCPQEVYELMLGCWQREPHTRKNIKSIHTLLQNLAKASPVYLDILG", "experiment": "Activation of TrkB receptor in Swiss Webster mouse immature cerebrocortical neuron assessed as phosphorylation of TrkB at Tyr516 residue at 30 nM incubated for 30 mins by western blot analysis", "type": "cell-based", "settings": "filed as activator", "summary_of_the_method": "as §1"}}, "note": "Activity calls are given as the source filed them. The rule behind the calls is not given here.", "data": [{"molecule": "C=C1CC(=O)N[C@@H](C)C(=O)N(C)[C@@H](C(C)C)C(=O)NCC(=O)O[C@@H](/C(C)=C/C(C)=C/C(C)(C)C)[C@@H]1C", "note": "[ANTILLATOXIN]", "values": [{"measurement": "Activity", "setting": "[1]", "value": "Active"}, {"measurement": "Activity", "setting": "[2]", "value": 2.32, "unit": "µM"}, {"measurement": "Activity", "setting": "[3]", "value": "Active"}, {"measurement": "fold change (FC)", "setting": "[4]", "value": 3}, {"measurement": "Activity", "setting": "[5]", "value": 1.81, "unit": "µM"}, {"measurement": "Activity", "setting": "[6]", "value": "Active"}, {"measurement": "Activity", "setting": "[7]", "value": 2.07, "unit": "µM"}, {"measurement": "EC50", "setting": "[8]", "value": 0.45, "unit": "µM"}, {"measurement": "Activity", "setting": "[9]", "value": "Dde"}, {"measurement": "Activity", "setting": "[10]", "value": 1.73, "unit": "µM"}, {"measurement": "fold change (FC)", "setting": "[11]", "value": 2}, {"measurement": "Activity", "setting": "[12]", "value": "Active"}, {"measurement": "Activity", "setting": "[13]", "value": "Active"}]}]}
